Reference: ChEMBL document CHEMBL4190388, “Discovery and Optimization of Indolyl-Containing 4-Hydroxy-2-Pyridone Type II DNA Topoisomerase Inhibitors Active against Multidrug Resistant Gram-negative Bacteria” (J Med Chem, 2018)
≈ marks a conversion by molar mass, not a printed value.

Legend:
Escherichia coli [1] = experiment: Antibacterial activity against multidrug resistant Escherichia coli by broth microdilution method; assay type: functional; details: Escherichia coli
Method in brief: (§1)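 MICs were determined by CLSI broth methods, except that organisms were grown in brain–heart–infusion medium. The panel comprised wild-type and resistant E. coli and A. baumannii strains, including 12 strains whose details are given by reference.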

Acinetobacter baumannii [2] = experiment: Antibacterial activity against fluoroquinolone resistant Acinetobacter baumannii isolate MMX2240 by CLSI M100-S17 protocol based method; assay type: functional
Escherichia coli [3] = experiment: Antibacterial activity against beta-lactam resistant Escherichia coli by broth microdilution method; assay type: functional; details: Escherichia coli; method in brief: as §1
Acinetobacter baumannii [4] = experiment: Antibacterial activity against wild type Acinetobacter baumannii ATCC BAA-747 by CLSI M100-S17 protocol based method; assay type: functional
[5] = Oral bioavailability in CD1 mouse plasma by LC-MS/MS analysis; assay type: ADME, organism-based
Escherichia coli [6] = experiment: Antibacterial activity against Escherichia coli infected in cyclophosphamide treated neutropenic CD1 mouse septicemia model assessed as mouse survival at 20 mg/kg, iv dosed at 1 hr post infection followed by redosing at 5 hrs post infection measured at 96 hrs post infection relative to control; assay type: functional
Method in brief: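 Female CD-1 mice were made neutropenic with cyclophosphamide ip, 150 mg/kg on day −4 and 100 mg/kg on day −1. […] Compound was given iv in 3% DMSO/saline at 1 and 5 h postinfection, n = 6 per group. Percent survival was scored at 96 h postinfection.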

Escherichia coli [7] = experiment: Antibacterial activity against fluoroquinolone resistant Escherichia coli SKM18 by CLSI M100-S17 protocol based method; assay type: functional
Acinetobacter baumannii [8] = experiment: Antibacterial activity against carbapenem resistant Acinetobacter baumannii by broth microdilution method; assay type: functional; details: Acinetobacter baumannii; method in brief: as §1
Escherichia coli [9] = experiment: Antibacterial activity against wild type Escherichia coli ATCC 25922 in presence of HSA by CLSI M100-S17 protocol based method; assay type: functional
Escherichia coli [10] = experiment: Antibacterial activity against wild type Escherichia coli ATCC 25922 by CLSI M100-S17 protocol based method; assay type: functional
Escherichia coli [11] = experiment: Antibacterial activity against wild type Escherichia coli by broth microdilution method; assay type: functional; method in brief: as §1
Escherichia coli [12] = experiment: Selectivity ratio of MIC for wild type Escherichia coli ATCC 25922 in presence of HSA to MIC for wild type Escherichia coli ATCC 25922; assay type: functional
Mus musculus [13] = experiment: Terminal half life in CD1 mouse plasma at 10 mg/kg, iv by LC-MS/MS analysis; assay type: ADME, organism-based; details: in vivo
Escherichia coli [14] = experiment: Antibacterial activity against quinolone resistant Escherichia coli by broth microdilution method; assay type: functional; details: Escherichia coli; method in brief: as §1
Klebsiella pneumoniae = experiment: Antibacterial activity against wild type Klebsiella pneumoniae ATCC 35657 by CLSI M100-S17 protocol based method; assay type: functional
Acinetobacter baumannii [15] = experiment: Antibacterial activity against quinolone resistant Acinetobacter baumannii by broth microdilution method; assay type: functional; details: Acinetobacter baumannii; method in brief: as §1
Escherichia coli [16] = experiment: Antibacterial activity against quinolone resistance Escherichia coli isolate ELZ4251 harboring gyrA/parC mutant by CLSI M100-S17 protocol based method; assay type: functional
Mus musculus [17] = experiment: AUC (0 to 24 hrs) in CD1 mouse plasma at 10 mg/kg, iv by LC-MS/MS analysis; assay type: ADME, organism-based; set-up: time < 24 hr, dose 10 mg/kg, route intravenous; details: in vivo
Method in brief: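 CD-1 mice given a single 10 mg/kg iv dose (n = 3), in either 10% DMSO plus 1% Tween 80 in pH 8.0 phosphate buffer or 20% (2-hydroxypropyl)-β-cyclodextrin in pH 4.0 citrate buffer; plasma exposure measured.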

Mus musculus [18] = experiment: Volume of distribution at steady state in CD1 mouse plasma at 10 mg/kg, iv by LC-MS/MS analysis; assay type: ADME, organism-based; details: in vivo
Acinetobacter baumannii [19] = experiment: Antibacterial activity against beta-lactam resistant Acinetobacter baumannii by broth microdilution method; assay type: functional; details: Acinetobacter baumannii; method in brief: as §1
Acinetobacter baumannii [20] = experiment: Antibacterial activity against aminoglycoside resistant Acinetobacter baumannii by broth microdilution method; assay type: functional; details: Acinetobacter baumannii; method in brief: as §1
Escherichia coli [21] = experiment: Antibacterial activity against aminoglycoside resistant Escherichia coli by broth microdilution method; assay type: functional; details: Escherichia coli; method in brief: as §1
Acinetobacter baumannii [22] = experiment: Antibacterial activity against wild type Acinetobacter baumannii by broth microdilution method; assay type: functional; method in brief: as §1
Acinetobacter baumannii [23] = experiment: Antibacterial activity against multidrug resistant Acinetobacter baumannii by broth microdilution method; assay type: functional; details: Acinetobacter baumannii; method in brief: as §1
[24] = Fraction unbound in mouse plasma at 1 uM by equilibrium dialysis method; assay type: ADME, cell-free
Acinetobacter baumannii [25] = experiment: Bactericidal activity against wild type Acinetobacter baumannii ATCC BAA-747 assessed as reduction of bacterial load at 0.25 to 4 times MIC after 2 hrs by time kill assay; assay type: functional
Escherichia coli [26] = experiment: Bactericidal activity against wild type Escherichia coli ATCC 25922 assessed as reduction of bacterial load at 0.25 to 8 times MIC after 2 hrs by time kill assay; assay type: functional
Escherichia coli [27] = experiment: Bactericidal activity against wild type Escherichia coli ATCC 25922 assessed as reduction of bacterial load after 24 hrs by time kill assay; assay type: functional, organism-based
Acinetobacter baumannii [28] = experiment: Bactericidal activity against wild type Acinetobacter baumannii ATCC BAA-747 assessed as reduction of bacterial load after 24 hrs by time kill assay; assay type: functional, organism-based

With `Cn1c(CNC2(C)CCC2)cc2cc3c(cc21)OCCc1c-3[nH]c(=O)c(C(=O)O)c1O` the MIC50 (Escherichia coli [1]) was 0.5 µg/mL (≈ 1.18 µM), the MIC90 (Escherichia coli [1]) was 1 µg/mL (≈ 2.36 µM) and the MIC (Escherichia coli [1]; read-out: MIC) was 0.12 to 1 µg/mL (≈ 0.283 to 2.36 µM). For the same compound, the MIC (Acinetobacter baumannii [2]) was 0.5 µg/mL (≈ 1.18 µM), the MIC50 (Escherichia coli [3]) was 0.5 µg/mL (≈ 1.18 µM) and the MIC90 (Escherichia coli [3]) was 1 µg/mL (≈ 2.36 µM). It also gave an MIC (Escherichia coli [3]; read-out: MIC) of 0.12 to 1 µg/mL (≈ 0.283 to 2.36 µM), an MIC (Acinetobacter baumannii [4]) of 0.5 µg/mL (≈ 1.18 µM) and a bioavailability [5] of 50%. For the same compound, the survival at 20 mg/kg (Escherichia coli [6]) was 67%, the MIC (Escherichia coli [7]) was 0.5 µg/mL (≈ 1.18 µM) and the MIC50 (Acinetobacter baumannii [8]) was 1 µg/mL (≈ 2.36 µM). It also gave an MIC90 (Acinetobacter baumannii [8]) of 8 µg/mL (≈ 18.9 µM), an MIC (Escherichia coli [9]) of 3.9 µg/mL and an MIC (Escherichia coli [10]) of 1 µg/mL (≈ 2.36 µM). For the same compound, the MIC50 (Escherichia coli [11]) was 0.5 µg/mL (≈ 1.18 µM), the MIC90 (Escherichia coli [11]) was 1 µg/mL (≈ 2.36 µM) and the Ratio (Escherichia coli [12]) was 2 - 4. For the same compound, the “beta t1/2” value (Mus musculus [13]) was 3.3 h, the MIC50 (Escherichia coli [14]) was 0.5 µg/mL (≈ 1.18 µM) and the MIC90 (Escherichia coli [14]) was 1 µg/mL (≈ 2.36 µM). It also gave an MIC (Escherichia coli [14]; read-out: MIC) of 0.12 to 1 µg/mL (≈ 0.283 to 2.36 µM), an MIC (Klebsiella pneumoniae) of 1 µg/mL (≈ 2.36 µM) and an MIC50 (Acinetobacter baumannii [15]) of 1 µg/mL (≈ 2.36 µM). It also gave an MIC90 (Acinetobacter baumannii [15]) of 8 µg/mL (≈ 18.9 µM), an MIC (Escherichia coli [16]) of 0.78 µg/mL (≈ 1.84 µM) and an AUC (Mus musculus [17]) of 4420 ng·h/mL. It also gave a Vdss (Mus musculus [18]) of 13 L/kg, an MIC50 (Acinetobacter baumannii [19]) of 1 µg/mL (≈ 2.36 µM) and an MIC90 (Acinetobacter baumannii [19]) of 8 µg/mL (≈ 18.9 µM). It also gave an MIC50 (Acinetobacter baumannii [20]) of 1 µg/mL (≈ 2.36 µM), an MIC90 (Acinetobacter baumannii [20]) of 8 µg/mL (≈ 18.9 µM) and an MIC50 (Escherichia coli [21]) of 0.5 µg/mL (≈ 1.18 µM). It also gave an MIC90 (Escherichia coli [21]) of 1 µg/mL (≈ 2.36 µM), an MIC (Escherichia coli [21]; read-out: MIC) of 0.12 to 1 µg/mL (≈ 0.283 to 2.36 µM) and an MIC50 (Acinetobacter baumannii [22]) of 1 µg/mL (≈ 2.36 µM). It also gave an MIC90 (Acinetobacter baumannii [22]) of 8 µg/mL (≈ 18.9 µM), an MIC50 (Acinetobacter baumannii [23]) of 1 µg/mL (≈ 2.36 µM) and an MIC90 (Acinetobacter baumannii [23]) of 8 µg/mL (≈ 18.9 µM). It also gave a Fu [24] of 0.15.
`CCc1c(-c2ccc3c(c2)cc(CN2CCC2)n3C)[nH]c(=O)c(C(=O)O)c1O` showed an MIC (Acinetobacter baumannii [2]) of 6.3 µg/mL (≈ 16.5 µM), an MIC (Acinetobacter baumannii [4]) of 0.39 µg/mL (≈ 1.02 µM) and an MIC (Escherichia coli [7]) of 1.6 µg/mL (≈ 4.19 µM). It also gave an MIC (Escherichia coli [9]) of 1.6 µg/mL, an MIC (Escherichia coli [10]) of 0.39 µg/mL (≈ 1.02 µM) and an Activity (Acinetobacter baumannii [25]) of 2 log10CFU. The MIC (Klebsiella pneumoniae) was 0.78 µg/mL (≈ 2.04 µM), the Activity (Escherichia coli [26]) was 3 log10CFU and the Activity (Escherichia coli [27]) was “Dose-dependent effect”. The MIC (Escherichia coli [16]) was 1.6 µg/mL (≈ 4.19 µM) and the Activity (Acinetobacter baumannii [28]) was “Dose-dependent effect”.
